Screening results from PubChem.
A selection: hits, their analogues and other compounds. The true share with any hit is near 2.3%.
TRPC4 potent: allosteric potentiators of mouse TRPC4 channel; 310,000 tested, 0.42% active; AID 2227; B-score at 10 µM; Q9QUQ5; HEK293 TRPC4beta/mu-opioid, DAMGO EC20, Fluo-4 Ca2+ flux; stronger effect = higher value;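 active = B-score of calcium response area above 5 SD of library B-scores, with initial fluorescence ratio within 5 SD of library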;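 also: B-score of integrated fluorescence ratio over time as area under calcium response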
Target sequence (Q9QUQ5 whole entry, looked up): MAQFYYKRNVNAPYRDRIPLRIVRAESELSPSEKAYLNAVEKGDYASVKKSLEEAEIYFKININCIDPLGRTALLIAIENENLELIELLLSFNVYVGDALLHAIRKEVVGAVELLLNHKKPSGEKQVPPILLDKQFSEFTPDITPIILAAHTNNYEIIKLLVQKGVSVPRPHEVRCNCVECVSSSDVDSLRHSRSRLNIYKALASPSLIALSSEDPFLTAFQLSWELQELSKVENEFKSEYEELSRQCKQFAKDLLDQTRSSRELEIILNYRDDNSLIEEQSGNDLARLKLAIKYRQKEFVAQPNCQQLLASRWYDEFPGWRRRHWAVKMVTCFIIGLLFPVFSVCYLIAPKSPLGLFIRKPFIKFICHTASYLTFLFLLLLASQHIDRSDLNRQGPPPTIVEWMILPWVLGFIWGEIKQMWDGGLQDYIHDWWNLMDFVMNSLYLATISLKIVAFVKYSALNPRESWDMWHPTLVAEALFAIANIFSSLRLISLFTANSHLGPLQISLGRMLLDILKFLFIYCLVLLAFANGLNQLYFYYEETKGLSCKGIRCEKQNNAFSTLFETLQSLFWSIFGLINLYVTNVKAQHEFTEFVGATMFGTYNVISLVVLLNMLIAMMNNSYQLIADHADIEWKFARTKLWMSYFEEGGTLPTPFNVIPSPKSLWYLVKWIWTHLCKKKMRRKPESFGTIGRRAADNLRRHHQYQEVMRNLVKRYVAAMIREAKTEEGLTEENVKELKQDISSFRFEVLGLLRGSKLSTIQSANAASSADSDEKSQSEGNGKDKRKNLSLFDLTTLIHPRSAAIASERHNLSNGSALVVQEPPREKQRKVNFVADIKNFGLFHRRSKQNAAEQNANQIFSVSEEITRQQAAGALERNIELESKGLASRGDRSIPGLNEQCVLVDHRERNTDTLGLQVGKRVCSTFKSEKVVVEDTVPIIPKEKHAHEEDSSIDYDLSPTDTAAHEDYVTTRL
TRPC4 inh: inhibitors of mouse TRPC4 channel; AID 2247; Q9QUQ5; 300,000 tested, 0.39% active; B-score at 10 µM; HEK293 TRPC4beta/mu-opioid, DAMGO-evoked Fluo4 calcium flux; stronger effect = lower value;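 active = B-score over 3 SD under the library average, no early fluorescence shift, positive overall ratio signal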
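material = TRPC4beta/mu-opioid receptor HEK293 cell line | probe or stimulus = sequential submaximal and maximal DAMGO stimulation | compound dosing = one concentration per compound | measured by = Fluo4 Ca2+ flux fluorescence | evaluation = integrated fluorescence ratio relative to baseline, converted to per-well B score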
TRPC6 activator: mouse TRPC6 channel activation | B-score at 10 µM | 310,000 tested, 0.13% active | Q61143 | AID 2550 | HEK293-TRPC6 membrane potential dye fluorescence; stronger effect = higher value;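 active = B-score of the integrated fluorescence ratio above library mean plus 3 SD, and starting fluorescence ratio within library mean plus 5 SD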;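 also: higher score means more depolarization so channel activation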
TRPC4 act: activators of mouse TRPC4 channel. HEK293 TRPC4beta/mu-opioid, Fluo4 calcium fluorescence; stronger effect = higher value. Q9QUQ5. B-score at 10 µM. 310,000 tested, 0.49% active. AID 2237;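 active = B-score above 5 SD of library B-scores, and initial fluorescence ratio not above library mean plus 5 SD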;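 also: positive B-score marks a calcium rise read as TRPC4 activation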
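Assay system: HEK293 stable line with TRPC4beta plus mu-opioid receptor; schedule: 45 min room-temperature Fluo4 loading, 110 s read; technique: kinetic Fluo4 calcium fluorescence; evaluation: integrated baseline-normalised fluorescence ratio, converted to per-well B score; controls: buffer (low) and maximal DAMGO (high)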
TRPC6 inh: mouse TRPC6 channel inhibition. HEK293-TRPC6, membrane potential dye, ACh-evoked depolarization; stronger effect = lower value. Q61143. B-score at 10 µM. AID 2553. 310,000 tested, 1.1% active;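 active = B-score under library mean minus 3 SD, initial fluorescence not abnormally high, positive integrated signal ratio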;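 also: B-score derived from integrated fluorescence ratio over the kinetic read; more negative B-score means stronger inhibition of depolarization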
Numbers without * were called inactive; i = inactive; ! = a repeat was not active.

SMILES	TRPC4 potent	TRPC4 inh	TRPC6 activator	TRPC4 act	TRPC6 inh
Cc1cccc(CC(Cc2nc3ccccc3[nH]2)c2nc3ccccc3[nH]2)c1 (stereo not given)	i	i	i	i	i
Cc1ccc(C)c(CN2CCC(CNC(=O)Nc3ccc(C)c(C)c3)CC2)c1	11*	i	i	i	i
CC(=O)C1=C(O)C(=O)N(c2ccc(Br)cc2)C1c1cccc([N+](=O)[O-])c1 (stereo not given)	i	i	i	i	i
O=S(=O)(NC(=NC1CCCCC1)c1ccccc1F)c1ccccc1	i	i	i	i	i
COc1ccc(NC(=O)CSc2nccn2Cc2ccco2)cc1OC	i	i	i	i	i
CCSc1nc2ccccc2c(=O)n1CCc1ccc(OC)c(OC)c1	i	i	i	i	i
COc1ccc(Cl)cc1C(=O)NCC(c1ccco1)N1CCCC1 (stereo not given)	i	i	i	52*	i
COC(=O)CCCCCN1C(=O)/C(=C\c2ccncc2)SC1=S	10*	i	i	i	i
CC(C)c1ccccc1NC(=O)CNC(C)c1ccc(F)cc1 (stereo not given)	i	i	i	i	i
Cn1cccc1CNC1CCCCC1	i	i	i	i	i
Cc1ccc(C)c(NS(=O)(=O)c2cc(C(=O)NCc3ccccn3)ccc2Cl)c1	i	i	i	i	i
Cc1csc(NC(=O)c2sc3nc(-c4cccs4)ccc3c2N)n1	10*	i	i	47*	i
CN1CCN(/N=C/c2ccc(N(c3ccccc3)c3ccccc3)cc2)CC1	i	i	i	i	i
CC[C@@H](C)[C@H](CNC)NC[C@@H](Cc1cccc2ccccc12)NCCc1cccc(C(F)(F)F)c1	i	i	i	97*	i
CCCCNCCOc1ccccc1-c1ccccc1	i	-6*	i	i	i
COc1ccc(/C=C/C(=O)NC2CCCCCCC2)cc1S(=O)(=O)N1CCOCC1	i	i	i	i	i
CCOC(=O)c1ccccc1NC(=O)COC(=O)CC1CCCCC1	i	i	i	i	i
CS(=O)(=O)c1ccc(Cl)c(NC(=O)CN2C(=O)C3CCCCC3C2=O)c1 (stereo not given)	i	i	i	i	i
COc1ccc(Cl)cc1NC(=O)C1CC(c2ccccc2O)=NO1 (stereo not given)	i	i	i	i	i
NCCc1nnc(SCc2ccccc2Cl)o1	i	i	i	i	i
O=C(O)c1cccc2c3c([nH]c12)CCCC3	i	i	i	i	i
COc1cc(OC)cc(OC(=O)c2ccc3c(=O)n4c(nc3c2)CCC4)c1	i	i	i	i	i
Cc1ccc(-n2nc3c(=O)n(CCCC(=O)N4CCC(C(N)=O)CC4)nc(C)c3c2C)cc1	i	i	i	i	i
CCN1CCN(c2nc(N)c([N+](=O)[O-])c(Nc3ccc(C)c(C)c3)n2)CC1	29*	i	i	i	i
CC(NC(=O)c1ccccc1)C(=O)N/N=C/c1cccc([N+](=O)[O-])c1 (stereo not given)	i	i	i	i	i
SMILES	TRPC4 potent	TRPC4 inh	TRPC6 activator	TRPC4 act	TRPC6 inh
CN(CCOc1ccccc1)CC(O)COc1ccccc1 (stereo not given)	i	-6*	i	i	i
O=C(CSc1cccc(C(F)(F)F)c1)Nc1cc(S(=O)(=O)N2CCCC2)ccc1Cl	10*	i	i	i	i
Clc1ccccc1CSc1nc2ccncc2[nH]1	i	-6*	i	i	i
COc1cccc(Cn2c(Oc3cccc(C)c3)nc3c2c(=O)n(C)c(=O)n3C)c1	i	i	i	i	i
Cc1cc2ccccn2c1C(=O)c1nc(NCc2ccco2)ncc1Cl	13*	i	i	i	i
Clc1cccc2c3c([nH]c12)CCNC3	16*	i	i	i	i
CCOC(=O)C1(CCc2ccccc2)CCN(Cc2ccc(O)cc2)CC1	i	-6*	i	49*	i
CC(=O)OC(C#CCN1CCOCC1)c1ccccc1 (stereo not given)	i	i	i	i	i
O=C(NC(=S)N1CCN(c2ccc([N+](=O)[O-])cc2)CC1)c1ccccc1F	i	i	i	i	i
CCOc1cc(O)c(-c2[nH]ncc2-c2nc(C)cs2)cc1CC	20*	i	i	i	i
O=C1OCCN/C1=C\C(=O)c1ccccc1	14*	i	i	i	i
O=C(COC(=O)CC(c1ccccc1)c1ccccc1)Nc1c(F)cccc1F	i	i	i	i	i
Cc1ccccc1CC1(CO)CCCN(C(=O)CCCN2CCCCC2=O)C1 (stereo not given)	i	i	i	i	i
CSc1nc(NCCCN(C)C)c2c3c(sc2n1)CN(C)CC3	i	i	i	i	-7.8*
COc1ccc(C(=O)OC2CCCCC2CN(C)C)cc1 (stereo not given)	i	i	i	i	i
C=CCNCCCCOc1c(Cl)cc(C)cc1Br	i	i	i	57*	i
Clc1ccc(CN2C3=NCCN3c3ccccc32)cc1Cl	i	-6*	i	i	i
c1cncc(-c2ccnc3ncnn23)c1	i	i	i	i	i
Cc1ccc(C(=O)NC(=S)Nc2c(C)ccc3nsnc23)cc1	i	-5*	i	i	i
CCCCCOc1ccc2oc(=O)c3c(c2c1)CCCN3C(=O)CN1CCCC(C(=O)OCC)C1 (stereo not given)	33*	i	i	i	i
Cc1ccsc1/C=C/C1=Cc2c(sc(NC(=O)CSc3n[nH]c(N)n3)c2C#N)C(C)(C)C1	90*	i	i	i	i
O=C(NCC1CCCO1)/C(=C/c1cn(-c2ccccc2)nc1-c1cccnc1)NC(=O)c1ccccc1 (stereo not given)	i	i	i	i	i
Nc1cc(F)ccc1N1CCCCCC1	i	i	i	i	i
O=C(CN1C(=O)C2CCCCC2C1=O)N1CCN(c2ncccn2)CC1 (stereo not given)	i	i	i	i	i
CN(C)CC(C)(C)CNS(=O)(=O)c1ccc(OC(F)(F)F)cc1	i	i	i	i	i
O=c1c2cc(Br)ccc2nc(-c2ccc([N+](=O)[O-])cc2)n1O	i	i	i	81*	i
